# The list is not random: actives were taken first. Their share in the collection is about 1.3%.
# ASAP1 GAP inh: inhibitors of human ASAP1 ArfGAP activity, primary screen, biochemical, fluorescence polarization | Arf-GAP with SH3 domain, ANK repeat and PH domain-containing protein 1 (Homo sapiens), … | ASAP1-stimulated ARF1 GTP hydrolysis, GDP FP detection | inhibition, % at 16.5 µM | 0.19% of 360,000 active;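 also: 0% = vehicle with enzyme and substrate and 100% = no enzyme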
# Target sequence (Q9ULH1 325-724 limits assumed): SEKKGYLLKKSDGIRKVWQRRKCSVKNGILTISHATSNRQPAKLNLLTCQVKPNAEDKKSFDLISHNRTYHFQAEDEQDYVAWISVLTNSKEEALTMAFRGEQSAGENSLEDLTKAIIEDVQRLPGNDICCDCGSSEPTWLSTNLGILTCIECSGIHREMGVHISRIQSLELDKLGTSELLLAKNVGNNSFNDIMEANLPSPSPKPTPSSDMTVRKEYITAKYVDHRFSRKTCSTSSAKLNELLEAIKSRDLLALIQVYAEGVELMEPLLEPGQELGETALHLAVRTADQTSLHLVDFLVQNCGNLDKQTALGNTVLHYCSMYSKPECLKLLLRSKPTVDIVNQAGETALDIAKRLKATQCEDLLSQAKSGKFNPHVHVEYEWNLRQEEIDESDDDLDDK
# LEDGF integ inh: blockers of LEDGF/p75-dependent integrase strand transfer – biochemical, TR-FRET, high throughput, primary screen; TR-FRET IN-LEDGF/p75 DNA integration, Eu/Cy5; inhibition, % at 3.7 µM; HIV-1 integrase (with human LEDGF/p75); 0.64% of 370,000 active;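 active = inhibition above the screen-wide mean plus 3 SD, cut at about 13% in these data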;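 also: signal is the Cy5 over europium emission ratio at 671 and 618 nm; 0% = plate median of compound wells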
# Casp6 inh: human caspase-6 inhibitors, primary screen, biochemical, VEID-R110 fluorescence, single point, set 2; P55212; purified caspase-6, Z-VEID-R110 cleavage fluorescence; inhibition, % at 12.5 µM; 0.53% of 350,000 active; AID 686996, 2013;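 active = mean inhibition across replicates at least about 35%, with every replicate also reaching that limit, limit read from the data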;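 also: 0% = median of neutral control wells and 100% = no fluorescence left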
# Target sequence (P55212 24-179 limits assumed): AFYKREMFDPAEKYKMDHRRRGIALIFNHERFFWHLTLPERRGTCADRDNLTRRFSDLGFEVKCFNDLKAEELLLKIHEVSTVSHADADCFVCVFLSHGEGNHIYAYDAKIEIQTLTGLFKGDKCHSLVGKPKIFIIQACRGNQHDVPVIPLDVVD
# Target sequence (P55212 194-293 limits assumed): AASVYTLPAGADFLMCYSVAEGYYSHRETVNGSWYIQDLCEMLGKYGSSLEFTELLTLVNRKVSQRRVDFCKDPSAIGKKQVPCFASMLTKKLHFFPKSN
# ARFGAP1 inh: inhibitors of rat ARFGAP1 GAP activity, primary screen, biochemical, fluorescence polarization, GDP tracer. ADP-ribosylation factor GTPase-activating protein 1 (Rattus norvegicus), Q62848. Arfgap1-stimulated ARF1 GTP hydrolysis, GDP FP detection. inhibition, % at 16.5 µM. 0.26% of 360,000 active. AID 651572, 2012;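 active = inhibition above a per-plate limit, mean inhibition of low control wells plus 3 SD, cut at about 25% in these data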;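 also: 0% = DMSO wells with enzyme and 100% = wells lacking Arfgap1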
#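 Material: rat Arfgap1 catalytic domain, aa 1-136; also added: human ARF1(Δ1-17)-GTP substrate; compound dosing: one concentration, 16.5 µM, DMSO 1.26%; incubation: GTP hydrolysis reaction 2 h at 25 °C; measured by: Tracer-displacement fluorescence polarization with EDTA stop, 620/688 nm; evaluation: % inhibition from polarization; repeats: one replicate per compound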
# TDP2 inh: human TDP2 enzyme inhibitors, primary screen, biochemical, epi absorbance, recombinant enzyme; Tyrosyl-DNA phosphodiesterase 2 (Homo sapiens), O95551; T5PNP hydrolysis, p-nitrophenol absorbance 415 nm; AID 720702, 2013; inhibition, % at 12.8 µM; 0.34% of 370,000 active;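 active = inhibition above the mean of all tested compounds plus 3 SD, set per campaign, cut at about 25% in these data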;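 also: 0% = DMSO with enzyme and 100% = buffer with substrate but no TDP2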
#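 Assay system: recombinant human TDP2 / Reagent: T5PNP substrate at 5 mM, a TopII-DNA adduct mimic / Measured by: epi absorbance from released p-nitrophenol / Evaluation: % inhibition relative to enzyme-containing and enzyme-free wells / Control set: enzyme-free and DMSO wells / Replicates: each compound tested once, singlicate / Schedule: enzyme reaction with compound for 2 h at 37 °C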
# TDP2 confirm: human TDP2 enzyme inhibitors, retest, confirmation, biochemical, epi absorbance, recombinant enzyme. shares compounds with TDP2 inh. absorbance read-out. inhibition, % at 12.8 µM. 22% of 1,100 active;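 also: 0% = vehicle with enzyme and 100% = no enzyme buffer only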
# IN multimer up: HIV-1 IN multimer formation enhancers, counter-screen for LEDGF/p75 integration inhibitor project, biochemical, TR-FRET. TR-FRET HIV-1 integrase multimerization. 17% of 2,000 active. shares compounds with LEDGF integ inh. activation, % at 7.7 µM; in the data active = activation above about 8.9%
# TR-FRET interf: TR-FRET optical interference artefacts, confirmation, artefact control for LEDGF/p75-dependent integration inhibitor project, biochemical, HIV-1 IN multimerization | shares compounds with LEDGF integ inh | TR-FRET optical interference counterscreen | inhibition, % at 7.7 µM | 2,000 tested, under 10 active | AID 1053135, 2014;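 active = inhibition above the mean over all tested compounds plus 3 SD, which no compound reached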;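 also: 0% = integrase with antibodies and DMSO and 100% = antibodies without integrase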
# IN-LEDGF confirm: inhibitors of HIV-1 IN-LEDGF/p75 DNA integration, confirmation, biochemical, TR-FRET; TR-FRET LEDGF/p75-dependent HIV-1 integration; AID 1053136, 2014; inhibition, % at 3.7 µM; shares compounds with LEDGF integ inh; 36% of 2,000 active; in the data active = inhibition above about 14%
# * hit, by the source's call; . = no result shown. Rule as the data show it, unless noted: active = inhibition above about 25%; inactive = the rest.
SMILES,ASAP1 GAP inh,LEDGF integ inh,Casp6 inh,ARFGAP1 inh,TDP2 inh,TDP2 confirm,IN multimer up,TR-FRET interf,IN-LEDGF confirm
O=C(Nc1ccon1)C12CC3CC(C1)CC(n1cnc([N+](=O)[O-])n1)(C3)C2,15,5,-2,-2,-10,.,.,.,.
Cc1nc(N2C(=O)C(=O)/C(=C(/O)c3ccccc3)C2c2ccco2)sc1C (stereo unspecified),4,0,.,-2,4,.,.,.,.
CN(C)c1cccc2c1c(NS(=O)(=O)c1cn(C)cn1)nn2C,-4,15*,52*,-7,44*,32*,5,-18,12
CC(C)(C)c1ccc(/C=N/Nc2nncn2N)cc1,4,39*,6,5,67*,4,-1,5,-8
COc1cc(C=c2c3ccccc3n3c2cc(-c2ccccc2)[n+]3C)cc(OC)c1OC,14,29*,96*,21,39*,43*,3,-10,48*
CC1CCN(c2ccc(/C=N\Nc3nncn3N)cc2[N+](=O)[O-])CC1,-1,47*,.,-4,79*,2,2,-8,-15
O=C(O)c1cc(-c2ccc(/C=C3\NC(=O)N(c4ccccc4)C3=O)o2)ccc1Cl,-1,5,25,5,3,.,.,.,.
Oc1ccc(Br)cc1CNc1cccc2cccnc12,10,14*,3,12,30*,15,2,-8,7
Cc1nc2ccccc2c(=O)n1/N=C/c1ccc(OC(F)F)cc1,12,-3,-2,1,10,.,.,.,.
CC1(C)CC(=O)C(C=Nc2ccc(N)cc2)=C(O)C1,8,36*,-2,-12,54*,-10,5,-18,-3
CC(C)NC(=O)N(C)C[C@H]1OCCCC[C@H](C)Oc2ccc(NS(C)(=O)=O)cc2C(=O)N([C@H](C)CO)C[C@@H]1C,.,.,2,.,.,.,.,.,.
Cc1nnc(N/N=C/c2ccc(-c3ccccc3F)o2)n1N,5,44*,5,20,59*,3,6,-20,6
Cc1no[n+]([O-])c1COc1cccc(/C=N/Nc2nncn2N)c1,-4,58*,6,11,61*,10,1,-5,-3
Cc1ccc(C)c(NC(=O)CCC(=O)N/N=C/c2ccc3c(c2)OCO3)c1,-3,6,-3,10,-10,.,.,.,.
COCCNc1nc(SC)nc2sc3c(c12)CCN(C)C3,-6,-1,-6,-2,9,.,.,.,.
Cc1ccc(N(CC(=O)NC2CCCCC2)S(=O)(=O)c2c(C)noc2C)cc1,0,21*,-2,2,29*,-3,1,-5,-5
COc1ccc(C(CNCC(O)COc2c(C)ccc(C)c2C)N(C)C)cc1 (stereo unspecified),-5,14*,-3,3,-5,.,0,2,3
COc1ccc([Si](C)(C)[C@@H]2[C@@H](CCO)O[C@]3(C(=O)N(Cc4ccc(N5CCOC5=O)cc4)c4ccccc43)[C@H]2C)cc1,.,.,-2,.,.,.,.,.,.
CCOc1cc(N2CCOCC2)c(OCC)cc1NC(=O)CSc1ncccc1C(=O)O,1,29*,20,-1,30*,5,2,-9,3
Cc1cc(O)c2c(c1)C(=O)c1cccc(O)c1C2=O,0,-3,4,9,11,.,.,.,.
Cc1cccc(C)c1NC(=O)CN1CCN(C/C=C/c2ccccc2)CC1,4,7,-1,11,-2,.,.,.,.
CCN1CCN(C(=O)Cn2ncc3c([nH]c4ccccc43)c2=O)CC1,-7,-2,-7,5,-10,.,.,.,.
Cc1cc2c(NC(=O)Nc3ccccc3)cccc2nn1,3,-1,25,3,24,.,.,.,.
COc1ccc(-c2cc(C(=O)O)c(C)o2)cc1OC,2,0,.,4,-6,.,.,.,.
CCN(CC)C(=O)C1=C(C)N(Cc2ccc(C(C)(C)C)cc2)C(=O)C(CC(=O)NC(c2ccccc2)c2ccccc2)C1 (stereo unspecified),5,70*,0,-9,-11,.,1,-5,-10
SMILES,ASAP1 GAP inh,LEDGF integ inh,Casp6 inh,ARFGAP1 inh,TDP2 inh,TDP2 confirm,IN multimer up,TR-FRET interf,IN-LEDGF confirm
CC(C(=O)NC1CC(C)(C)NC(C)(C)C1)c1ccc([N+](=O)[O-])cc1 (stereo unspecified),8,-1,0,-4,2,.,.,.,.
COc1cc(/C=C2\C(=N)N3N=C(S(C)(=O)=O)SC3=NC2=O)ccc1OCCOc1ccc(C)cc1,-10,6,16,8,7,.,.,.,.
COC(=O)C1C(O)=C(C=Nc2ccc(N)cc2)C(=O)CC1(C)C (stereo unspecified),4,40*,.,-2,54*,-4,2,-12,-6
CCC(COC)Oc1cc(NCc2ccccc2)c2ncn(C(C)C)c2c1 (stereo unspecified),12,27*,5,7,61*,35*,0,-1,30*
COc1cccc(C(c2c(C)[nH]n(-c3ccccc3)c2=O)c2c(C)[nH]n(-c3ccccc3)c2=O)c1OC,-8,21*,.,11,89*,32*,3,-10,-2
Nc1nc(SCC(=O)NCc2ccc(F)cc2)[nH]c(=O)c1NC(=O)c1ccc(Cl)cc1,-2,6,.,6,-4,.,.,.,.
CCC(CO)Oc1cc(NC(=O)c2ccc(N)cc2)c2ncn(C(C)C)c2c1 (stereo unspecified),10,14*,38*,-8,37*,34*,1,-3,25*
Oc1ccc2ccccc2c1C=Nc1ccc(N2CCOCC2)cc1,-9,28*,.,0,31*,5,2,-9,-1
O=C(NC(Cc1c[nH]c2ccccc12)C(=O)N/N=C/c1cccc2ccccc12)c1cccs1 (stereo unspecified),4,-8,-1,20,-8,.,.,.,.
O=c1cc(-c2ccc(Cl)c(Cl)c2)[nH][nH]1,11,15*,.,16,57*,4,2,-7,14*

# High-throughput results from PubChem.
